Data taken from ChEMBL document CHEMBL1926565, “Synthesis, antiproliferative activities and telomerase inhibition evaluation of novel asymmetrical 1,2-disubstituted amidoanthraquinone derivatives” (Eur J Med Chem, 2012).
The source made the active and inactive calls. The calls are words filed in the database; no cut-off is given here.

Columns and labels:
MOLT-4 = test: Cytotoxicity against human MOLT4 cells assessed as cellular growth at 10 uM; assay type: functional
How it was run: (§1)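 Single-dose screen run by the NCI across its 60-human-tumour-cell-line panel; growth recorded for each cell line.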

CCRF-CEM = test: Cytotoxicity against human CCRF-CEM cells assessed as cellular growth at 10 uM; assay type: functional; how it was run: as §1
NCI-H460 = test: Cytotoxicity against human NCI-H460 cells assessed as cellular growth at 10 uM; assay type: functional; how it was run: as §1
HOP-62 = test: Cytotoxicity against human HOP62 cells assessed as cellular growth at 10 uM; assay type: functional; how it was run: as §1
Malme-3M = test: Cytotoxicity against human MALME-3M cells assessed as cellular growth at 10 uM; assay type: functional; how it was run: as §1
HL-60(TB) = test: Cytotoxicity against human HL-60(TB) cells assessed as cellular growth at 10 uM; assay type: functional; how it was run: as §1
786-0 = test: Cytotoxicity against human 786-0 cells assessed as cellular growth at 10 uM; assay type: functional; how it was run: as §1
HCT-116 = test: Cytotoxicity against human HCT116 cells assessed as cellular growth at 10 uM; assay type: functional; how it was run: as §1
M14 = test: Cytotoxicity against human M14 cells assessed as cellular growth at 10 uM; assay type: functional; how it was run: as §1
OVCAR-5 = test: Cytotoxicity against human OVCAR5 cells assessed as cellular growth at 10 uM; assay type: functional; how it was run: as §1
A498 = test: Cytotoxicity against human A498 cells assessed as cellular growth at 10 uM; assay type: functional; how it was run: as §1
PC-3 [1] = test: Cytotoxicity against human PC3 cells assessed as cellular growth at 10 uM; assay type: functional; how it was run: as §1
[2] = biological target: Telomerase reverse transcriptase (Homo sapiens) (UniProt O14746); test: Residual activity of human TERT in H1299 cells at 1 uM after 24 hrs by SEAP reporter gene assay
Telomerase reverse transcriptase (Homo sapiens), sequence (O14746 whole entry): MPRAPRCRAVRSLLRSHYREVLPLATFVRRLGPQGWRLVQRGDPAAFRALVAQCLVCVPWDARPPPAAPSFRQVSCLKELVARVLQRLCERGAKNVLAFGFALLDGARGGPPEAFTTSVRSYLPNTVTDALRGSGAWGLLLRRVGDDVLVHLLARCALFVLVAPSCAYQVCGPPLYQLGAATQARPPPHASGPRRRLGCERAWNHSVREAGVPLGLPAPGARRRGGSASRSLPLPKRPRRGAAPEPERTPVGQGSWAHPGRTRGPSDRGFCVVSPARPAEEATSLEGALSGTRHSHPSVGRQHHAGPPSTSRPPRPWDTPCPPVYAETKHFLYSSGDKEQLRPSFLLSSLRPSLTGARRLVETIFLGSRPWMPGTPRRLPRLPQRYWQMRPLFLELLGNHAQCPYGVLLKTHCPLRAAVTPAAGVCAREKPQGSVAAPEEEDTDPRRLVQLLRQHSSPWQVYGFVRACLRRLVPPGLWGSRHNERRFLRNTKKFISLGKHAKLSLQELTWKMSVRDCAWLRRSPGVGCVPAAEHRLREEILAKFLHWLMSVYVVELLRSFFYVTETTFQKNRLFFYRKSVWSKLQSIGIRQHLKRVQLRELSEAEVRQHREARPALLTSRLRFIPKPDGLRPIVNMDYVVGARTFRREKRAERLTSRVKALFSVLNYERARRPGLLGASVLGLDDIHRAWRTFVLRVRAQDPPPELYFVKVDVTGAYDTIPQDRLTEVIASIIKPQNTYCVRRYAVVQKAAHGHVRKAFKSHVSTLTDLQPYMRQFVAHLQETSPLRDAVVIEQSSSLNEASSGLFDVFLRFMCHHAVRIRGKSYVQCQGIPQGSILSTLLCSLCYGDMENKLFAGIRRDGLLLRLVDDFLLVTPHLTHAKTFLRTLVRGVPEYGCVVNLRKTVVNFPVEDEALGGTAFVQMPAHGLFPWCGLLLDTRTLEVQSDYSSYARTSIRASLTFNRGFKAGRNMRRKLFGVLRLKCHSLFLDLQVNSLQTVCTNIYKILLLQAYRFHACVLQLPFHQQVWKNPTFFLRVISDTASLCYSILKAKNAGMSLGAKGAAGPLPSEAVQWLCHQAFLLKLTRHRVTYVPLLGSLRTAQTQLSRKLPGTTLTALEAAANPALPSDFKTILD

PC-3 [3] = test: Cytotoxicity against human PC3 cells after 48 hrs by SRB assay; assay type: functional, cell-based; conditions: PC-3, 48 h
How it was run: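 PC-3 cells grown in RPMI1640 with 10% FBS at 37 °C, 5% CO₂. Seeded in medium with 5% FBS; after 24 h, one plate fixed with 10% TCA as T₀. Compound or 0.1% DMSO vehicle added for 48 h, then TCA fixation and 0.4% SRB in 1% acetic acid. Dye solubilized in 10 mM Trizma base, absorbance read at 515 nm. IC50 is the concentration giving 50% reduction of the protein gain in controls.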

OVCAR-4 = test: Cytotoxicity against human OVCAR4 cells assessed as cellular growth at 10 uM; assay type: functional; how it was run: as §1
SN12C = test: Cytotoxicity against human SN12C cells assessed as cellular growth at 10 uM; assay type: functional
[4] = Cytotoxicity against human Hs 578T cells assessed as cellular growth at 10 uM; assay type: functional; how it was run: as §1
A549 = test: Cytotoxicity against human A549 cells assessed as cellular growth at 10 uM; assay type: functional; how it was run: as §1
SF-539 = test: Cytotoxicity against human SF539 cells assessed as cellular growth at 10 uM; assay type: functional; how it was run: as §1
BT-549 = test: Cytotoxicity against human BT549 cells assessed as cellular growth at 10 uM; assay type: functional; how it was run: as §1
HCC 2998 = test: Cytotoxicity against human HCC2998 cells assessed as cellular growth at 10 uM; assay type: functional; how it was run: as §1
[5] = biological target: Telomerase reverse transcriptase (Homo sapiens) (UniProt O14746); test: Inhibition of telomerase activity in human H1299 cell free extract at 10 uM by modified TRAP assay
How it was run: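 TRAP assay using total cell lysate from H1299 lung cancer cells as the telomerase source, with protein measured against BSA standards. Compounds tested at 10 µM. Controls were lysate without inhibitor (positive) and RNase A-treated extract without inhibitor (negative).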

T47D = test: Cytotoxicity against human T47D cells assessed as cellular growth at 10 uM; assay type: functional
IGROV-1 = test: Cytotoxicity against human IGROV1 cells assessed as cellular growth at 10 uM; assay type: functional; how it was run: as §1
NCI/ADR-RES = test: Cytotoxicity against human NCI/ADR-RES cells assessed as cellular growth at 10 uM; assay type: functional; how it was run: as §1
NCI-H322M = test: Cytotoxicity against human NCI-H322M cells assessed as cellular growth at 10 uM; assay type: functional; how it was run: as §1
KM12 = test: Cytotoxicity against human KM12 cells assessed as cellular growth at 10 uM; assay type: functional; how it was run: as §1
NCI-H23 = test: Cytotoxicity against human NCI-H23 cells assessed as cellular growth at 10 uM; assay type: functional; how it was run: as §1
SK-MEL-2 = test: Cytotoxicity against human SK-MEL-2 cells assessed as cellular growth at 10 uM; assay type: functional; how it was run: as §1
K562 = test: Cytotoxicity against human K562 cells assessed as cellular growth at 10 uM; assay type: functional; how it was run: as §1
U-251 = test: Cytotoxicity against human U251 cells assessed as cellular growth at 10 uM; assay type: functional
SK-MEL-5 = test: Cytotoxicity against human SK-MEL-5 cells assessed as cellular growth at 10 uM; assay type: functional
SK-MEL-28 = test: Cytotoxicity against human SK-MEL-28 cells assessed as cellular growth at 10 uM; assay type: functional; how it was run: as §1
SF-295 = test: Cytotoxicity against human SF295 cells assessed as cellular growth at 10 uM; assay type: functional; how it was run: as §1
DU-145 = test: Cytotoxicity against human DU145 cells assessed as cellular growth at 10 uM; assay type: functional; how it was run: as §1
HT-29 = test: Cytotoxicity against human HT-29 cells assessed as cellular growth at 10 uM; assay type: functional; how it was run: as §1
SW-620 = test: Cytotoxicity against human SW620 cells assessed as cellular growth at 10 uM; assay type: functional
[6] = Growth of human H1299 cells at 1 uM after 48 hrs by MTT assay; conditions: NCI-H1299, 48 h
UACC-257 = test: Cytotoxicity against human UACC257 cells assessed as cellular growth at 10 uM; assay type: functional
MDA-MB-231 = test: Cytotoxicity against human MDA-MB-231 cells assessed as cellular growth at 10 uM; assay type: functional; how it was run: as §1
UO-31 = test: Cytotoxicity against human UO31 cells assessed as cellular growth at 10 uM; assay type: functional
[7] = Growth of human H1299 cells at 100 uM 48 hrs by MTT assay; conditions: NCI-H1299, 48 h
HCT-15 = test: Cytotoxicity against human HCT15 cells assessed as cellular growth at 10 uM; assay type: functional; how it was run: as §1
SNB-75 = test: Cytotoxicity against human SNB75 cells assessed as cellular growth at 10 uM; assay type: functional
OVCAR-3 = test: Cytotoxicity against human OVCAR3 cells assessed as cellular growth at 10 uM; assay type: functional; how it was run: as §1
UACC-62 = test: Cytotoxicity against human UACC62 cells assessed as cellular growth at 10 uM; assay type: functional
TK-10 = test: Cytotoxicity against human TK10 cells assessed as cellular growth at 10 uM; assay type: functional
HOP-92 = test: Cytotoxicity against human HOP92 cells assessed as cellular growth at 10 uM; assay type: functional; how it was run: as §1
[8] = Growth of human H1299 cells at 10 uM after 48 hrs by MTT assay; conditions: NCI-H1299, 48 h
COLO 205 = test: Cytotoxicity against human COLO205 cells assessed as cellular growth at 10 uM; assay type: functional; how it was run: as §1
SR = test: Cytotoxicity against human SR cells assessed as cellular growth at 10 uM; assay type: functional

SMILES: Cc1ccc(C(=O)Nc2c(NC(=O)CN3CCCC3)ccc3c2C(=O)c2ccccc2C3=O)cc1
- Activity (MOLT-4): 48.2%
- Activity (CCRF-CEM): 39.61%
- Activity (NCI-H460): 61.05%
- Activity (HOP-62): 113.43%
- Activity (Malme-3M): 82.24%
- Activity (HL-60(TB)): 96.11%
- Activity (786-0): 65.15%
- Activity (HCT-116): 58.46%
- Activity (M14): 88.01%
- Activity (OVCAR-5): 102.31%
- Activity (A498): 68.12%
- Activity (PC-3 [1]): 75%
- residual activity [2]: 81%
- IC50 (PC-3 [3]): 17.6 µM
- Activity (OVCAR-4): 47.06%
- Activity (SN12C): 74.82%
- Activity [4]: 69.39%
- Activity (A549): 84.88%
- Activity (SF-539): 81.29%
- Activity (BT-549): 81.58%
- Activity (HCC 2998): 84.6%
- inhibition [5]: inactive
- Activity (T47D): 44.33%
- Activity (IGROV-1): 106.07%
- Activity (NCI/ADR-RES): 50.86%
- Activity (NCI-H322M): 82.5%
- Activity (KM12): 51.05%
- Activity (NCI-H23): 73.29%
- Activity (SK-MEL-2): 102.17%
- Activity (K562): 40.86%
- Activity (U-251): 82.17%
- Activity (SK-MEL-5): 61.74%
- Activity (SK-MEL-28): 92.18%
- Activity (SF-295): 68.97%
- Activity (DU-145): 91.52%
- Activity (HT-29): 31.34%
- Activity (SW-620): 82.29%
- growth, % of control at 1 µM [6]: 88%
- Activity (UACC-257): 92.83%
- Activity (MDA-MB-231): 73.34%
- Activity (UO-31): 69.24%
- growth, % of control at 100 µM [7]: 5%
- Activity (HCT-15): 73.22%
- Activity (SNB-75): 66.03%
- Activity (OVCAR-3): 77.82%
- Activity (UACC-62): 76.82%
- Activity (TK-10): 86.85%
- Activity (HOP-92): 59.33%
- growth, % of control at 10 µM [8]: 69%
- Activity (COLO 205): 65.6%

SMILES: Cc1ccc(C(=O)Nc2ccc3c(c2NC(=O)c2ccc(C)cc2)C(=O)c2ccccc2C3=O)cc1
- Activity (MOLT-4): 89.63%
- Activity (CCRF-CEM): 79.02%
- Activity (NCI-H460): 88.62%
- Activity (HOP-62): 105.23%
- Activity (Malme-3M): 127.16%
- Activity (HL-60(TB)): 73.11%
- Activity (786-0): 116.17%
- Activity (HCT-116): 78.55%
- Activity (M14): 91.57%
- Activity (OVCAR-5): 110.18%
- Activity (A498): 124.08%
- Activity (PC-3 [1]): 82.91%
- residual activity [2]: 108%
- IC50 (PC-3 [3]): 3.16 µM
- Activity (OVCAR-4): 104.32%
- Activity (SN12C): 98.59%
- Activity [4]: 105.96%
- Activity (A549): 90.46%
- Activity (SF-539): 97.26%
- Activity (BT-549): 95.39%
- Activity (HCC 2998): 84.68%
- inhibition [5]: inactive
- Activity (T47D): 100%
- Activity (IGROV-1): 78.71%
- Activity (NCI-H322M): 97.74%
- Activity (KM12): 94.21%
- Activity (NCI-H23): 90.57%
- Activity (SK-MEL-2): 100.65%
- Activity (K562): 107.54%
- Activity (U-251): 91.73%
- Activity (SR): 87.69%
- Activity (SK-MEL-5): 94.04%
- Activity (SK-MEL-28): 99.46%
- Activity (SF-295): 110.81%
- Activity (DU-145): 95.93%
- Activity (HT-29): 99.39%
- Activity (SW-620): 93.79%
- growth, % of control at 1 µM [6]: 100%
- Activity (UACC-257): 98.46%
- Activity (MDA-MB-231): 93.29%
- Activity (UO-31): 66.54%
- growth, % of control at 100 µM [7]: 62%
- Activity (HCT-15): 102.44%
- Activity (SNB-75): 102.26%
- Activity (OVCAR-3): 97.9%
- Activity (UACC-62): 87.5%
- Activity (TK-10): 124.91%
- Activity (HOP-92): 91.21%
- growth, % of control at 10 µM [8]: 116%
- Activity (COLO 205): 108.57%
